# Test results as given in ChEMBL document CHEMBL4130635, “2,4-Diaminoquinazolines as Dual Toll-like Receptor (TLR) 7/8 Modulators for the Treatment of Hepatitis B Virus” (J Med Chem, 2018).
# Calls of active or inactive are those of the source. The rule behind the calls is not given here.
# Assays:
# Plasma [1] = experiment: Induction of IFNalpha levels in C57BL/6J mouse plasma at 0.3 mg/kg, po by ELISA; format: functional, organism-based
# Liver [2] = experiment: Upregulation of IP-10 mRNA expression levels in C57BL/6J mouse liver at 0.3 mg/kg, po by RT-qPCR analysis (reference value: 1); format: functional
# Cynomolgus monkey [3] = experiment: Proinflammatory activity in cynomolgus monkey plasma assessed as IL-8 levels at 3 mg/kg, po after 24 hrs by Luminex assay (reference value: 430 pg/ml); format: functional, Macaca fascicularis
# [4] = Plasma concentration in C57BL/6J mouse at 30 mg/kg, po by LC-MS analysis; format: ADME, organism-based; conditions: in vivo
# Liver [5] = experiment: Anti-inflammatory activity in C57BL/6J mouse liver assessed as IL-10 levels at 3 mg/kg, po by multiplex assay (reference value: 2 pg/g); format: functional
# Procedure, shortened: (§1)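 Single oral gavage in 20% HP-β-CD to healthy C57BL/6 mice, groups of 15 at 0.3, 1, 3, 10 or 30 mg/kg. Three mice per group sacrificed at 0.5, 1, 2, 4 or 7 h. Plasma and liver cytokines by multiplex, maximum level reported, rounded to nearest multiple of 5.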
# Cynomolgus monkey [6] = experiment: Induction of ISG response in cynomolgus monkey plasma assessed as upregulation of Oas1b mRNA expression at 3 mg/kg, po after 24 hrs by Fluidigm RT-qPCR analysis (reference value: 1); format: functional, Macaca fascicularis
# Procedure, shortened: (§2)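 Cynomolgus monkeys, single oral doses of 1, 3, 9 and 30 mg/kg with a planned 2-week wash-out between doses. Systemic ISG (ISG15, Mx1, OAS1) mRNA was measured by Fluidigm RT-qPCR at 1, 2, 4, 8 and 24 h postdose.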
# Liver [7] = experiment: Proinflammatory activity in C57BL/6J mouse liver assessed as CXCL-1 levels at 0.3 mg/kg, po by multiplex assay (reference value: 25 pg/g); format: functional
# [8] = AUC (0 to last) in C57BL/6J mouse liver at 10 mg/kg, po by LC-MS analysis; format: ADME, organism-based; conditions: in vivo
# Procedure, shortened: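 Healthy C57BL/6 mice were dosed once by mouth at 0.3, 1, 3, 10 or 30 mg/kg in 20% HP-β-CD, in groups of 15 per dose. Three mice per group were sacrificed at 0.5, 1, 2, 4 or 7 h, and plasma and liver compound levels were measured by LC–MS. Values were rounded to whole numbers.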
# Liver [9] = experiment: Upregulation of IP-10 mRNA expression levels in C57BL/6J mouse liver at 3 mg/kg, po by RT-qPCR analysis (reference value: 1); format: functional
# Cynomolgus monkey [10] = experiment: Plasma concentration in cynomolgus monkey at 30 mg/kg, po by LC-MS analysis; format: ADME, organism-based, Macaca fascicularis; conditions: in vivo
# Liver [11] = experiment: Induction of IFNalpha levels in C57BL/6J mouse liver at 0.3 mg/kg, po by ELISA (reference value: 30 pg/g); format: functional
# [12] = Solubility of the compound in FeSSIF; format: physicochemical
# Plasma [13] = experiment: Effect on cytokine profile in C57BL/6J mouse plasma assessed as IFNgamma levels at 3 mg/kg, po by multiplex assay; format: functional, organism-based; procedure, shortened: as §1
# Cynomolgus monkey [14] = experiment: Induction of ISG response in cynomolgus monkey plasma assessed as upregulation of Isg15 mRNA expression at 9 mg/kg, po after 24 hrs by Fluidigm RT-qPCR analysis (reference value: 1); format: functional, Macaca fascicularis; procedure, shortened: as §2
# Plasma [15] = experiment: Proinflammatory activity in C57BL/6J mouse plasma assessed as IL-1beta levels at 10 mg/kg, po by multiplex assay (reference value: 60 pg/ml); format: functional
# [16] = Permeability of the compound in porcine LLC-PK1 cells expressing MDR1 at 1 uM by LC-MS/MS analysis; format: ADME, cell-based, Sus scrofa; conditions: pig, llc-pk1, 1 µM
# [17] = Stability in mouse hepatocytes assessed compound turnover at 1 uM after 60 mins; format: ADME, cell-based, Hepatocyte; conditions: read-out: Drug metabolism
# Plasma [18] = experiment: Proinflammatory activity in C57BL/6J mouse plasma assessed as IL-6 levels at 30 mg/kg, po by multiplex assay (reference value: 505 pg/ml); format: functional
# Plasma [19] = experiment: Upregulation of IP-10 mRNA expression levels in C57BL/6J mouse plasma at 1 mg/kg, po by RT-qPCR analysis (reference value: 1); format: functional
# Cynomolgus monkey [20] = experiment: Proinflammatory activity in cynomolgus monkey plasma assessed as IL-6 levels at 1 mg/kg, po after 24 hrs by Luminex assay (reference value: 80 pg/ml); format: functional, Macaca fascicularis
# Mus musculus = experiment: Toxicity in C57BL/6J mouse assessed as change in body temperature at 1 to 30 mg/kg, po; format: organism-based; conditions: in vivo
# [21] = molecular target: T1, TLR7 and TLR8 (Homo sapiens) (UniProt Q9NYK1+Q9NR97); experiment: Agonist activity at TLR7/8 in human PBMCs co-cultured with primary human hepatocytes infected with HBV genotype C for 12 days assessed as increase in MIP-1alpha levels up to 5 uM measured after 42 days
# Liver [22] = experiment: Proinflammatory activity in C57BL/6J mouse liver assessed as IL-6 levels at 1 mg/kg, po by multiplex assay (reference value: 10 pg/g); format: functional
# [23] = molecular target: T1, TLR7 and TLR8 (Homo sapiens); experiment: Agonist activity at TLR7/8 in human PBMCs co-cultured with primary human hepatocytes infected with HBV genotype C for 12 days assessed as increase in CXCL10 levels up to 5 uM measured after 42 days
# TK6 = experiment: Genotoxicity in human TK6 cells by in vitro micronuleus test; format: toxicity, cell-based
# Procedure, shortened: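 In vitro micronucleus test in TK-6 cells.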
# Cynomolgus monkey [24] = experiment: Induction of ISG response in cynomolgus monkey plasma assessed as upregulation of Oas1b mRNA expression at 30 mg/kg, po after 24 hrs by Fluidigm RT-qPCR analysis (reference value: 1); format: functional, Macaca fascicularis; procedure, shortened: as §2
# [25] = Ratio of drug level in Sprague-Dawley rat liver to plasma at 10 mg/kg, po
# Cynomolgus monkey [26] = experiment: Effect on cytokine profile in cynomolgus monkey plasma assessed as IL-12P70 levels at 3 mg/kg, po after 24 hrs by Luminex assay (reference value: 2.17 pg/ml); format: functional, organism-based; conditions: Macaca fascicularis
# Procedure, shortened: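 Healthy cynomolgus monkeys given single oral doses of 1, 3, 9 and 30 mg/kg, with a 2-week wash-out planned between doses. Systemic cytokine levels in plasma were sampled at 0.5, 1, 2, 4, 9 and 24 h postdose.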
# Hepatocyte = experiment: Toxicity in human primary hepatocytes infected with HBV genotype C for 12 days followed by exposure to conditioned supernatant from at 5 uM compound treated PBMCs assessed as increase in AST level measured after 42 days relative to untreated control; format: cell-based; conditions: 1008 h
# Cynomolgus monkey [27] = experiment: Plasma concentration in cynomolgus monkey at 9 mg/kg, po by LC-MS analysis; format: ADME, organism-based, Macaca fascicularis; conditions: in vivo
# Liver [28] = experiment: Effect on cytokine profile in C57BL/6J mouse liver assessed as IFNgamma levels at 30 mg/kg, po by multiplex assay; format: functional; procedure, shortened: as §1
# Plasma [29] = experiment: Effect on cytokine profile in C57BL/6J mouse plasma assessed as IFNgamma levels at 10 mg/kg, po by multiplex assay; format: functional; procedure, shortened: as §1
# Cynomolgus monkey [30] = experiment: Proinflammatory activity in cynomolgus monkey plasma assessed as TNFalpha levels at 3 mg/kg, po after 24 hrs by Luminex assay (reference value: 285 pg/ml); format: functional, Macaca fascicularis
# T1 sequence (Q9NR97 whole entry, looked up): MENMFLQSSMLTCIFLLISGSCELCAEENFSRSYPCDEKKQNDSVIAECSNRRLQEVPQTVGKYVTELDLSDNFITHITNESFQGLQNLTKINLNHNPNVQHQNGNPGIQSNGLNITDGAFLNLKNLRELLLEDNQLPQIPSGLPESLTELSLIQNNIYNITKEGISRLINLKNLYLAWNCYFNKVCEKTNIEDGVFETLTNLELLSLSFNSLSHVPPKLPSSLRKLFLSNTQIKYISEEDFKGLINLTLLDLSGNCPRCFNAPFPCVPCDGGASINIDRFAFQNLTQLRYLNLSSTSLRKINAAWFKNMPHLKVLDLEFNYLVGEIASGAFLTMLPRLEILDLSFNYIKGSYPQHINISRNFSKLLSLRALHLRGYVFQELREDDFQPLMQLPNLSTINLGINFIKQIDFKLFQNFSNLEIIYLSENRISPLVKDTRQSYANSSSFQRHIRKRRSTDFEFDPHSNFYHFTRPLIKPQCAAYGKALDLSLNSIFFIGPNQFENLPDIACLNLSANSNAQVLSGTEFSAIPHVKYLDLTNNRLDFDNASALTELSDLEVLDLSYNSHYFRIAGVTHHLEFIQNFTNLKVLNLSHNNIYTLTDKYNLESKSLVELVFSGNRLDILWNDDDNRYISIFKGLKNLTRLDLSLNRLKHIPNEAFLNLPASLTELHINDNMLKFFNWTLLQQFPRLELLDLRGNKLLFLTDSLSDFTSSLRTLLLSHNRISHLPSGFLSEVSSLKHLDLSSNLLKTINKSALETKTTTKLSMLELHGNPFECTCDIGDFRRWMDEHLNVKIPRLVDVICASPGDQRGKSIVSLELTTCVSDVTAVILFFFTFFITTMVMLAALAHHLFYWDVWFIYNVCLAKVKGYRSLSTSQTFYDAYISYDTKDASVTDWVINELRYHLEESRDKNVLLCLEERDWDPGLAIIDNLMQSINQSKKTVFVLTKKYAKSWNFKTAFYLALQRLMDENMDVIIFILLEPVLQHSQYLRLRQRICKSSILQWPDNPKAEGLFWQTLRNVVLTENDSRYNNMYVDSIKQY
# T1 sequence (Q9NYK1 whole entry, looked up): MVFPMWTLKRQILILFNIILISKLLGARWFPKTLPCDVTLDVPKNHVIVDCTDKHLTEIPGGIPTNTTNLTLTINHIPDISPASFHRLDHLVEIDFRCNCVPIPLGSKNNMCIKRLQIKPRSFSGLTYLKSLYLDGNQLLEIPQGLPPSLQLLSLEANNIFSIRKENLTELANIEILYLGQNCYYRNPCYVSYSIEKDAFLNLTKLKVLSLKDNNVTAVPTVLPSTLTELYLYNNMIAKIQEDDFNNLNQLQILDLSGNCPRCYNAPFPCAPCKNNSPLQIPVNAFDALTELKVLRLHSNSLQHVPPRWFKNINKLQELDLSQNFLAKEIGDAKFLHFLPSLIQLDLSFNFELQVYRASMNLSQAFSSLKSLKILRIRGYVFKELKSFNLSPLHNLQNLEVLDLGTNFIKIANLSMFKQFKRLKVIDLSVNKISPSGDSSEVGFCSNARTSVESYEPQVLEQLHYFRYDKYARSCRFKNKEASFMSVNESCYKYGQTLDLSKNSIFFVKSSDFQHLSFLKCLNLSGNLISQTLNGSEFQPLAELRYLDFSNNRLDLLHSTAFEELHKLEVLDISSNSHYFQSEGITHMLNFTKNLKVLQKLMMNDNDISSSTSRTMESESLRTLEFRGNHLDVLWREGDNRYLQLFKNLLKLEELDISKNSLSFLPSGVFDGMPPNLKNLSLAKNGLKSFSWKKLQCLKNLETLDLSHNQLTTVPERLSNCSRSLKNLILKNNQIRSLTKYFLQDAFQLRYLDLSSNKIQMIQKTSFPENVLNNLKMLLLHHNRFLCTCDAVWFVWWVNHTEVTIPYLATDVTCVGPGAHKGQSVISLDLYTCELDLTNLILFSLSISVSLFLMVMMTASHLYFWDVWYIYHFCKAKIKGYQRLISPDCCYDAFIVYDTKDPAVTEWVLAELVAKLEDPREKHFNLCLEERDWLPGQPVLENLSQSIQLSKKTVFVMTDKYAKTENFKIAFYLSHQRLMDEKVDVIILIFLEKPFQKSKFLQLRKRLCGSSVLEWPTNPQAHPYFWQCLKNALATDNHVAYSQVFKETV
smiles,measurement,setting,value
CCC[C@@H](CCO)Nc1nc(N)nc2c(F)cccc12,Activity,Plasma [1],Below limit of detection
same,fold change (FC),Liver [2],35
same,Activity,Cynomolgus monkey [3],1505 pg/mL
same,Cp,[4],35.7 ng/mL
same,Activity,Liver [5],1355 pg/g
same,fold change (FC),Cynomolgus monkey [6],265
same,Activity,Liver [7],7790 pg/g
same,AUClast,[8],2315 ng·h/g
same,fold change (FC),Liver [9],845
same,Cp,Cynomolgus monkey [10],160 ng/mL
same,Activity,Liver [11],100 pg/g
same,solubility,[12],> 4000 µg/mL
same,Activity,Plasma [13],Below limit of detection
same,fold change (FC),Cynomolgus monkey [14],560
same,Activity,Plasma [15],55 pg/mL
same,permeability,[16],Permeable
same,"metabolised at 1 h, 1 µM",[17],99%
same,Activity,Plasma [18],>10000 pg/mL
same,fold change (FC),Plasma [19],845
same,Activity,Cynomolgus monkey [20],75 pg/mL
same,Activity,Mus musculus,Non-Toxic
same,Activity,[21],Active
same,Activity,Liver [22],905 pg/g
same,Activity,[23],Active
same,Activity,TK6,Non-Toxic
same,fold change (FC),Cynomolgus monkey [24],235
same,Kp,[25],16
same,Activity,Cynomolgus monkey [26],Below limit of detection
same,fold change (FC),Hepatocyte,2.6
same,Cp,Cynomolgus monkey [27],200 ng/mL
same,Activity,Liver [28],700 pg/g
same,Activity,Plasma [29],295 pg/mL
same,Activity,Cynomolgus monkey [30],70 pg/mL
